ChEMBL document CHEMBL4342467, “Discovery of a Novel Dual-Target Inhibitor of ERK1 and ERK5 That Induces Regulated Cell Death to Overcome Compensatory Mechanism in Specific Tumor Types” (J Med Chem, 2020)
Activity calls are given as the source filed them. No cut-off for these calls is given here.

Assays:
HL-60 [1] = test: Induction of cytoplasmic vacuolization in human HL60 cells; assay type: functional, cell-based
Mus musculus [2] = test: In vivo inhibition of ERK5 in BALB/c mouse xenografted with human MKN74 cells assessed as reduction in phosphorylated ERK5 expression at 50 mg/kg, po administered once daily for 16 days measured post-last dose by immunohistochemical analysis; assay type: functional, organism-based
Procedure, shortened: (§1)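 Tumors excised from control and 50 mg/kg p.o.-treated xenograft mice were immunostained for Ki-67, p-ERK1/2 and p-ERK5. Positive-cell percentage quantified and compared with control.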

[3] = target: Mitogen-activated protein kinase 3 (Homo sapiens) (UniProt P27361); test: Inhibition of ERK1 (unknown origin) at 1 uM by Z'-Lyte assay relative to control
Chain of Mitogen-activated protein kinase 3 (Homo sapiens) (P27361 whole entry): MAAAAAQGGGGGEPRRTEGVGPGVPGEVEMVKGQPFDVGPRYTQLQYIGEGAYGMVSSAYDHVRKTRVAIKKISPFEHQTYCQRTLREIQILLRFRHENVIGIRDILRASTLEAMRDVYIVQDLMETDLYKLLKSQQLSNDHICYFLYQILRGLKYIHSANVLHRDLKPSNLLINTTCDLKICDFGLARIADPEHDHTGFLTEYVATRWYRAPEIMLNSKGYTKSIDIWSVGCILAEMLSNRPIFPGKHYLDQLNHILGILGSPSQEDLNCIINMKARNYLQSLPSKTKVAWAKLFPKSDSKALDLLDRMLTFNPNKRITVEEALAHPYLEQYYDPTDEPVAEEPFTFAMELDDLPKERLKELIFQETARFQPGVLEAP

[4] = target: T1, Mitogen-activated protein kinase; ERK1/ERK2 (Homo sapiens) (UniProt P27361+P28482); test: Inhibition of ERK1/2 in human MKN74 cells harboring siRNA assessed as reduction in ERK1/2 phosphorylation at 0.5 uM by immunofluorescence assay; assay type: cell-based
T1 sequence (P27361 whole entry, looked up): as the sequence (P27361 whole entry) above
T1 sequence (P28482 whole entry, looked up): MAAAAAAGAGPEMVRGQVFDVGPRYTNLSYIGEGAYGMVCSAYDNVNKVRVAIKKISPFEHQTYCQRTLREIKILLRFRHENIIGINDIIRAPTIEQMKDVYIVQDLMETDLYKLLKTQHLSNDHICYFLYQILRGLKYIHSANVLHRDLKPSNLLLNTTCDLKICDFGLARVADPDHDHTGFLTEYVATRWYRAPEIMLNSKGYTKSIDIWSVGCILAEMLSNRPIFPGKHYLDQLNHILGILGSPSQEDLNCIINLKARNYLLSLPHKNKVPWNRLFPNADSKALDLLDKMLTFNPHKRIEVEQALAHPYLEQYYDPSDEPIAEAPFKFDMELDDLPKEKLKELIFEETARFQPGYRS
Procedure, shortened: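 MKN-74 cells transfected with ERK1/2-specific or negative-control siRNA for the indicated times, then given 0.5 μM. p-ERK1/2 and p-ERK5 puncta detected by immunocytochemistry.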

[5] = target: T1, Mitogen-activated protein kinase; ERK1/ERK2 (Homo sapiens); test: Inhibition of ERK1/2 in human MKN74 cells assessed as reduction in RSK phosphorylation at T359/S363 residue at 0.5 uM measured up to 24 hrs by Western blot analysis; assay type: cell-based
MKN-74 [6] = test: Induction of autophagy in human MKN74 cells harboring ATG5 siRNA assessed as increase in LC3-2 expression at 0.5 uM by Western blot analysis; assay type: functional, cell-based
Procedure, shortened: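 MKN-74 cells transfected with ATG5 or negative-control siRNA for the indicated times, then 0.5 μM. ATG5, LC3 and p62 immunoblotted, with GAPDH loading control.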

[7] = Effect on Ras/Raf/MEK/ERK signaling in human MKN74 cells assessed as change in MEK1/2 phosphorylation at S217/221 residue at 0.5 uM measured up to 24 hrs by Western blot analysis; assay type: cell-based
Procedure, shortened: (§2)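 MKN-74 cells exposed to 0.5 μM for 0, 6, 12 and 24 h. Ras, Raf, p-MEK1/2, MEK1/2, p-JNK, JNK, p-p38 and p38 immunoblotted, with GAPDH as loading control.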

[8] = Effect on Ras/Raf/MEK/ERK signaling in human MKN74 cells assessed as change in MEK1/2 expression at 0.5 uM measured up to 24 hrs by Western blot analysis; assay type: cell-based; procedure, shortened: as §2
MKN-74 [9] = test: Antitumor activity against human MKN74 cells xenografted in BALB/c mouse assessed as reduction in Ki-67 positive cells at 50 mg/kg, po administered once daily for 16 days measured post-last dose by immunohistochemical analysis; assay type: functional, organism-based; procedure, shortened: as §1
MKN-74 [10] = test: Cytotoxicity against human MKN74 cells harboring ATG5 siRNA assessed as reduction in cell viability at 0.5 uM by MTT assay; assay type: functional, cell-based
Procedure, shortened: (§3)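 MKN-74 cells transfected with ATG5-specific or negative-control siRNA for the indicated times, then treated with 0.5 μM. Viability read by MTT assay.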

Mus musculus [11] = test: In vivo inhibition of ERK5 in BALB/c mouse xenografted with human MKN74 cells assessed as reduction in ERK5 phosphorylation at 50 mg/kg, po administered once daily for 16 days measured post-last dose by Western blot analysis; assay type: functional, organism-based
Procedure, shortened: (§4)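 Two individual tumors excised from xenograft mice were lysed. ERK1/2, p-ERK1/2, ERK5 and p-ERK5 detected by western blot.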

[12] = target: MAPK3/MAPK7 (Homo sapiens) (UniProt P27361+Q13164); test: Inhibition of ERK1/5 in human MKN74 cells assessed as reduction in c-MYC phosphorylation at S62 residue at 0.5 uM measured up to 24 hrs by Western blot analysis; assay type: cell-based
Chain of MAPK3/MAPK7 (Homo sapiens) (P27361 whole entry, looked up): as the sequence (P27361 whole entry) above
Chain of MAPK3/MAPK7 (Homo sapiens) (Q13164 whole entry, looked up): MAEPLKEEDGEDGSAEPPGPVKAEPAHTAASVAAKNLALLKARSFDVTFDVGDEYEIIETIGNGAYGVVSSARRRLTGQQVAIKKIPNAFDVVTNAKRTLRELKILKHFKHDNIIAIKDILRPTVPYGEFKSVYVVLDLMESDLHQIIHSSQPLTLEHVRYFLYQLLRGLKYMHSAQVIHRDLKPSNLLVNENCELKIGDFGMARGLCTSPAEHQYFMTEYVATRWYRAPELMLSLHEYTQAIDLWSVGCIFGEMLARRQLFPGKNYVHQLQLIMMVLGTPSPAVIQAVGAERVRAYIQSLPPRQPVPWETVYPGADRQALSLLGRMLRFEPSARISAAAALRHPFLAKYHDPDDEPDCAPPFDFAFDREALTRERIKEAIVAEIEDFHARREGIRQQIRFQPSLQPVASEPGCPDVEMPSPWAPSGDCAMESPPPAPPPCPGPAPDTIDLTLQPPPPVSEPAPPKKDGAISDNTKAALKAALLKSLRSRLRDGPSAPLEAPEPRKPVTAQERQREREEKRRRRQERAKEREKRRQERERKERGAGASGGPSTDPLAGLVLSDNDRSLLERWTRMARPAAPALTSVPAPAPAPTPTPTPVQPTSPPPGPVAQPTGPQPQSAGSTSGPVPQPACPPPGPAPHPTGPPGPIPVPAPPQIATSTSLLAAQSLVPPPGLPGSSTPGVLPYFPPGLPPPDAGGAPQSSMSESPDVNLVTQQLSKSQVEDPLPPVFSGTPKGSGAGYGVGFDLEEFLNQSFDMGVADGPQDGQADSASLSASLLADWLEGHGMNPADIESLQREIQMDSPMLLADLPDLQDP

MKN-74 [13] = test: Antitumor activity against human MKN74 cells xenografted in BALB/c mouse assessed as reduction in tumor weight at 50 mg/kg, po administered once daily for 16 days measured post-last dose; assay type: functional, organism-based
Procedure, shortened: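 Female nude mice bearing subcutaneous xenografts (8 per group) received vehicle or 50 mg/kg p.o. once daily for 16 days. Excised tumors weighed and compared with control group.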

[14] = Cmax in Sprague-Dawley rat at 1 mg/kg, iv by LC-MS analysis; assay type: ADME, organism-based; set-up: dose 1 mg/kg, route intravenous; settings: in vivo
Procedure, shortened: (§5)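 Rats, two groups of 3; single i.v. dose 1 mg/kg or oral dose 10 mg/kg. Plasma concentration-time profiles used to derive T1/2, Tmax, Cmax, AUC0-t, AUC0-∞ and oral bioavailability. Data from triplicate testing, ± standard deviation.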

MKN-74 [15] = test: Antitumor activity against human MKN74 cells xenografted in BALB/c mouse assessed as reduction in tumor volume at 50 mg/kg, po administered once daily for 16 days measured every 3 days during compound dosing; assay type: functional, organism-based
Procedure, shortened: (§6)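 Female nude mice bearing subcutaneous HL-60, MKN-74 or HeLa xenografts, 8 per group. Dosing was vehicle control or 50 mg/kg p.o. once daily for 16 days. Tumor volume followed over time, mean ± SEM.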

HL-60 [16] = test: Induction of autophagy in human HL60 cells; assay type: functional, cell-based
[17] = Half life in Sprague-Dawley rat at 10 mg/kg, po by LC-MS analysis; assay type: ADME, organism-based; settings: in vivo; procedure, shortened: as §5
MKN-74 [18] = test: Induction of autophagy in human MKN74 cells assessed as increase in p62 degradation at 0.5 uM measured up to 24 hrs by Western blot analysis; assay type: functional, cell-based
Procedure, shortened: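 MKN-74 cells treated with 0.5 μM; LC3 (LC3-II) and p62 levels analyzed by immunoblotting.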

MKN-74 [19] = test: Induction of autophagy in human MKN74 cells assessed as increase in LC3-2 expression at 0.5 uM measured after 24 hrs in presence of autophagy inhibitor 3-methyladenine by Western blot analysis; assay type: functional, cell-based
Procedure, shortened: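 MKN-74 cells given 0.5 μM for 24 h with or without 3-MA; LC3 and p62 immunoblotted.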

[20] = target: Mitogen-activated protein kinase 7 (Homo sapiens) (UniProt Q13164); test: Inhibition of wild-type human partial length ERK5 (M1 to A409 residues) expressed in bacterial expression system at 1 uM by Kinomescan method relative to control
Chain of Mitogen-activated protein kinase 7 (Homo sapiens) (Q13164 2-816 limits assumed): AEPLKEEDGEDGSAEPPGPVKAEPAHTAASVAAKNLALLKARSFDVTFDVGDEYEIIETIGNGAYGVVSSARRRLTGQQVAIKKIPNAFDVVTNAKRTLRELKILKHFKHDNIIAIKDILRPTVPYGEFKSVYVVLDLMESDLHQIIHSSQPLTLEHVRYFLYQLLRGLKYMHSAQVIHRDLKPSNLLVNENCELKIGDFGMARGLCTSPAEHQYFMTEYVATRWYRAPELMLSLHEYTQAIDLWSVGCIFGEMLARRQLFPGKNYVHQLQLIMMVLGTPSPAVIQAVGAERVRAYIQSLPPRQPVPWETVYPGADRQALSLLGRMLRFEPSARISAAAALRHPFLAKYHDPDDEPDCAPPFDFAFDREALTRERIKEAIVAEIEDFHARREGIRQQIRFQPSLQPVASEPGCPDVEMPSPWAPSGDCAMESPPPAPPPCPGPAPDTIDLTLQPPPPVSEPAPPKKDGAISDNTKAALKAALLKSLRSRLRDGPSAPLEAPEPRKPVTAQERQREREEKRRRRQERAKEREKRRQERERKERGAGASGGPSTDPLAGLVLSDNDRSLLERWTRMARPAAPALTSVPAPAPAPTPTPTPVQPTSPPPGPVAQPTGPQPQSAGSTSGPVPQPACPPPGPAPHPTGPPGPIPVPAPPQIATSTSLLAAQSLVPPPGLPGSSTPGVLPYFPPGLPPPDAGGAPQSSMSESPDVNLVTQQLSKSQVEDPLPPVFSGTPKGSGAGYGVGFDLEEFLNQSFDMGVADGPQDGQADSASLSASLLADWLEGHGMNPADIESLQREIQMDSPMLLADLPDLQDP
Procedure, shortened: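 KINOMEscan binding assays over a 100-kinase panel, with test compound at 1 μM. Results are given as % inhibition.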

[21] = Effect on Ras/Raf/MEK/ERK signaling in human MKN74 cells assessed as change in Raf expression at 0.5 uM measured up to 24 hrs by Western blot analysis; assay type: cell-based; procedure, shortened: as §2
Mus musculus [22] = test: In vivo inhibition of ERK1/2 in BALB/c mouse xenografted with human MKN74 cells assessed as reduction in ERK1/2 phosphorylation at 50 mg/kg, po administered once daily for 16 days measured post-last dose by Western blot analysis; assay type: functional, organism-based; procedure, shortened: as §4
[23] = target: Mitogen-activated protein kinase 7 (Homo sapiens) (UniProt Q13164); test: Inhibition of ERK5 (unknown origin) at 1 uM by Z'-Lyte assay relative to control
HeLa = test: Antitumor activity against human HeLa cells xenografted in BALB/c mouse assessed as reduction in tumor volume at 50 mg/kg, po administered once daily for 16 days measured every 3 days during compound dosing; assay type: functional, organism-based; procedure, shortened: as §6
[24] = Effect on Ras/Raf/MEK/ERK signaling in human MKN74 cells assessed as change in p38 expression at 0.5 uM measured up to 24 hrs by Western blot analysis; assay type: cell-based; procedure, shortened: as §2
MKN-74 [25] = test: Cytotoxicity against human MKN74 cells harboring siRNA assessed as reduction in cell viability at 0.5 uM by MTT assay; assay type: functional, cell-based; procedure, shortened: as §3

With NC(=O)c1c(NC(=O)c2ccccc2Cl)sc2c1CCN(C(=S)Nc1ccccc1Cl)C2 the Activity (HL-60 [1]) was “inactive”, the inhibition (Mus musculus [2]) was “Active” and the inhibition [3] was 93.5%. For the same compound, the inhibition [4] was “Active”, the inhibition [5] was “inactive” and the Activity (MKN-74 [6]) was “inactive”. For the same compound, the Activity [7] was “inactive”, the Activity [8] was “inactive” and the Activity (MKN-74 [9]) was “Active”. For the same compound, the Activity (MKN-74 [10]) was “inactive”, the inhibition (Mus musculus [11]) was “Active” and the inhibition [12] was “Active”. The Activity (MKN-74 [13]) was “Active”, the Cmax [14] was 1890 ng/mL and the Activity (MKN-74 [15]) was “Active”. For the same compound, the Activity (HL-60 [16]) was “inactive”, the half-life [17] was 74.4 min and the Activity (MKN-74 [18]) was “Active”. For the same compound, the Activity (MKN-74 [19]) was “inactive”, the inhibition [20] was 87% and the Activity [21] was “inactive”. The inhibition (Mus musculus [22]) was “Active”, the inhibition [23] was 89.3% and the Activity (HeLa) was “inactive”. For the same compound, the Activity [24] was “inactive” and the Activity (MKN-74 [25]) was “Active”.
